From ChEMBL document CHEMBL1146592, “Structures of new friedelane-type triterpenes and eudesmane-type sesquiterpene and aldose reductase inhibitors from Salacia chinensis” (J Nat Prod, 2003)

Legend:
[1] = target: Aldo-keto reductase family 1 member B1 (Rattus norvegicus, UniProt P07943); assay: Inhibition of aldose reductase in rat lens homogenate
In short: (§1)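 Crude enzyme was supernatant of rat lens homogenate. Reaction was started with NADPH at 30 °C, run 30 min and stopped with HCl. NADP was converted to a fluorescent product with NaOH/imidazole at 60 °C for 20 min. Read-out was fluorescence at ex 360/em 460 nm.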

[2] = target: Aldo-keto reductase family 1 member B1 (Rattus norvegicus) (UniProt P07943); assay: Inhibition of aldose reductase in rat lens homogenate at 100 uM; in short: as §1
[3] = target: Aldo-keto reductase family 1 member B1 (Rattus norvegicus) (UniProt P07943); assay: Inhibition of aldose reductase in rat lens homogenate at 30 uM; in short: as §1

Structure (SMILES) | IC50 [1] | inhibition [2] | inhibition [3]
C[C@@H]1[C@@]23CC[C@H]4[C@@](C)(CC[C@@]5(C)[C@@H]6C[C@](C)(C(=O)O)CC[C@]6(C)CC[C@]45C)[C@@H]2CC[C@@]1(O)OC3 [SALASPERMIC ACID] | > 100 µM | 2% | –
C[C@H]1C(=O)[C@H](O)C[C@@H]2[C@]1(C)CC[C@H]1[C@@]2(C)CC[C@@]2(C)[C@@H]3C[C@](C)(C(=O)O)CC[C@]3(C)CC[C@]12C [WILFOLIC ACID C] | 100 µM | 48% | –
C[C@@H]1[C@@]23CC[C@H]4[C@@](C)(CC[C@@]5(C)[C@@H]6C[C@](C)(C(=O)O)CC[C@]6(C)CC[C@]45C)[C@@H]2C[C@@H](O)[C@]1(O)OC3 [ORTHOSPHENIC ACID] | > 100 µM | 19% | –
C[C@H]1C(=O)CC[C@@H]2[C@]1(C)CC[C@H]1[C@@]2(C)CC[C@@]2(C)[C@@H]3C[C@](C)(C(=O)O)CC[C@]3(C)CC[C@]12C [MAYTENOIC ACID] | > 100 µM | 44% | –
O=c1c2cc(O)c(O)cc2oc2cc(O)c([C@@H]3O[C@H](CO)[C@@H](O)[C@H](O)[C@H]3O)c(O)c12 [MANGIFERIN] | 3.2 µM | – | –
Oc1cc(O)c2c(c1)O[C@H](c1cc(O)c(O)c(O)c1)[C@H](O)C2 [EPIGALLOCATECHIN] | > 30 µM | – | 19%
Oc1cc(O)c2c(c1)O[C@H](c1ccc(O)c(O)c1)[C@@H](O)C2 [CIANIDANOL] | > 30 µM | – | 38%
CC(=O)OC[C@]12[C@@H](OC(=O)c3ccccc3)C[C@@H]3[C@@H](OC(C)=O)[C@]1(OC3(C)C)[C@H](C)C[C@H](OC(C)=O)[C@@H]2O [CELAHIN C] | 95 µM | – | –
CC1=C(O)C(=O)C=C2C1=CC=C1[C@@]2(C)CC[C@@]2(C)[C@@H]3C[C@@H](C)C(=O)C[C@]3(C)CC[C@]12C [TINGENONE] | 13 µM | – | –
Cc1c(O)c(O)cc2c1CC[C@H]1[C@@]2(C)CC[C@@]2(C)[C@@H]3C[C@@H](C)C(=O)[C@@H](O)[C@]3(C)CC[C@]12C [REGEOL A] | 30 µM | – | –
CC1(C)[C@@H](O)CC[C@]2(C)[C@H]3CC=C4[C@@H]5C[C@](C)(C(=O)O)C[C@@H](O)[C@]5(C)CC[C@@]4(C)[C@]3(C)CC[C@@H]12 | 26 µM | – | –
CC1=C2CC[C@H]3[C@@](C)(CC[C@@]4(C)[C@@H]5C[C@@H](C)C(=O)[C@@H](O)[C@]5(C)CC[C@]34C)[C@@H]2C[C@H](O)C1=O [TRIPTOCALLINE A] | 14 µM | – | –
Oc1cc(O)c2c(c1)O[C@H](c1ccc(O)c(O)c1)[C@H](O)C2 [(-)-EPICATECHIN] | > 30 µM | – | 41%
CC1(C)C(=O)CC[C@]2(C)[C@H]3CC=C4[C@@H]5C[C@](C)(C(=O)O)C[C@H](O)[C@]5(C)CC[C@@]4(C)[C@]3(C)CC[C@@H]12 | > 100 µM | 25% | –
COc1cc([C@H]2c3cc(O)c(OC)cc3C[C@@H](CO)[C@@H]2CO)ccc1O [ISOLARICIRESINOL] | > 100 µM | 36% | –
COc1cc([C@H]2c3c(cc(OC)c(O)c3OC)C[C@@H](CO)[C@@H]2CO)ccc1O | > 100 µM | 24% | –
C[C@H]1C(=O)CC[C@@H]2[C@]1(C)CC[C@H]1[C@@]2(C)CC[C@@]2(C)[C@@H]3CC(C)(C)CC[C@]3(C)C[C@H](O)[C@]12C | > 100 µM | 8% | –
C[C@H]1C(=O)CC[C@@H]2[C@]1(C)CC[C@H]1[C@@]2(C)CC[C@@]2(C)[C@@H]3C[C@](C)(CO)CC[C@]3(C)CC[C@]12C [3-OXO-29-HYDROXYFRIEDELANE] | 98 µM | – | –
C[C@@H]1[C@H]2C3=CC[C@@H]4[C@@]5(C)CCC(=O)C(C)(C)[C@@H]5CC[C@@]4(C)[C@]3(C)CC[C@@]2(C)[C@@H](O)C[C@H]1C(=O)O [DEMETHYLREGELIN] | > 100 µM | 26% | –
CC1=C(O)C(=O)C=C2C1=CC=C1[C@@]2(C)CC[C@@]2(C)[C@@H]3C[C@@H](C)C(=O)[C@@H](O)[C@]3(C)CC[C@]12C [TINGENIN B] | 7 µM | – | –
C[C@@H]1[C@H]2C3=CC[C@@H]4[C@@]5(C)CC[C@H](O)C(C)(C)[C@@H]5CC[C@@]4(C)[C@]3(C)CC[C@@]2(C)[C@@H](O)C[C@H]1C(=O)O [TRIPTERYGIC ACID A] | > 100 µM | 27% | –
CC1(C)CC[C@]2(C)CC[C@]3(C)C(=CC[C@@H]4[C@@]5(C)CCC(=O)C(C)(C)[C@@H]5CC[C@]43C)[C@@H]2C1 | > 100 µM | 3% | –
CC1(C)[C@@H](O)CC[C@]2(C)[C@H]3CC=C4[C@@H]5C[C@](C)(C(=O)O)C[C@H](O)[C@]5(C)CC[C@@]4(C)[C@]3(C)CC[C@@H]12 [MAYTENFOLIC ACID] | 72 µM | – | –
COc1cc([C@H]2c3c(cc(OC)c(O)c3OC)C[C@@H](CO)[C@@H]2CO)cc(OC)c1O | > 100 µM | 10% | –
CC1(C)CC[C@]2(C)CC[C@]3(C)C(=CC[C@@H]4[C@@]5(C)CC[C@H](O)C(C)(C)[C@@H]5CC[C@]43C)[C@@H]2C1 [beta-AMYRIN] | > 100 µM | 6% | –
